Data: ChEMBL document CHEMBL1649091, “Flavonoids with an oligopolysulfated moiety: a new class of anticoagulant agents” (J Med Chem, 2011)
Calls of active or inactive are those of the source. The rule behind the calls is not given here.

Key:
Mus musculus [1] = assay: Anticoagulant activity in mouse assessed as increase in activated partial prothrombin time at 150 umol/kg, ip relative to control; type: functional
Method in brief: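 Adult male CD1 mice (30-35 g) given compound in saline ip at 150 µmol/kg, fasted on the day. Citrated portal vein blood taken at 30, 60 and 120 min. APTT measured in platelet-poor plasma. Expressed as ratio to saline-treated mice, mean ± SEM of three experiments.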

[2] = Anticoagulant activity in human plasma assessed as concentration required to double prothrombin time; type: functional
Method in brief: (§1)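 Citrated pooled normal human plasma mixed 1:1 with compound in water (final 5 × 10-3 to 0.05 × 10^-3 M) and held 2 min at 37 °C. APTT: reagent added, 6 min at 37 °C, then 25 mmol/L CaCl2. PT: prewarmed PT reagent. TT: prewarmed thrombin (100 U/mL). Clotting read on a coagulometer, duplicate, three days (n = 6). Doubling concentration taken from linear regression of each concentration-response curve.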

[3] = Anticoagulant activity in human plasma assessed as concentration required to double activated partial prothrombin time; type: functional; method in brief: as §1
[4] = Anticoagulant activity in human plasma assessed as concentration required to double thrombin time; type: functional; method in brief: as §1
Blood [5] = assay: Anticoagulant activity in human whole blood assessed as clotting time at 1.25 x 10^-4M by thromboelastography in presence of intrinsic activators; type: functional
Method in brief: (§2)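 Citrated whole blood from healthy donors (1:9 citrate), run within 5 h on a ROTEM analyzer. Compound in saline diluted 1:16 into blood to the final concentration stated; saline control. Intrinsic (InTEM) or extrinsic (ExTEM) activator added. Clot monitored at 37 °C in an oscillating cup-and-pin system for up to 60 min, giving R, K, angle and MA.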

Blood [6] = assay: Anticoagulant activity in human whole blood assessed as clotting formation time at 1.25 x 10^-4M by thromboelastography in presence of intrinsic activators; type: functional; method in brief: as §2
Blood [7] = assay: Anticoagulant activity in human whole blood assessed as clotting time at 1.25 x 10^-4M by thromboelastography in presence of extrinsic activators; type: functional; method in brief: as §2
Blood [8] = assay: Anticoagulant activity in human whole blood assessed as clotting formation time at 1.25 x 10^-4M by thromboelastography in presence of extrinsic activators; type: functional; method in brief: as §2
[9] = Antiplatelet activity against collagen ADP-induced human platelet aggregation assessed as closure time at 1.25 x 10^-4M; type: functional
Method in brief: (§3)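 Compound solution added to citrated human whole blood (125 µL into 1875 µL) to the final concentration stated, then run on a PFA-100 in collagen/ADP and collagen/epinephrine cartridges. Closure time is the time until platelets occlude the membrane aperture, in seconds. Mean ± SEM of three independent experiments.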

[10] = Antiplatelet activity against collagen EPI-induced human platelet aggregation assessed as closure time at 1.25 x 10^-4M; type: functional; method in brief: as §3
[11] = target: Coagulation factor X (Homo sapiens) (UniProt P00742); assay: Inhibition of human factor 10a assessed as 25 x 10^-6M chromogenic TH substrate hydrolysis at 2 x 10^-3M
Chain of Coagulation factor X (Homo sapiens) (P00742 41-179 limits assumed): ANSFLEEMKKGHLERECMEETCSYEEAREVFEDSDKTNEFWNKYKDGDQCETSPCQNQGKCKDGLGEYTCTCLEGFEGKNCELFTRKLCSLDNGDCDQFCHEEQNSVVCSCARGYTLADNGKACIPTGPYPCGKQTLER
Chain of Coagulation factor X (Homo sapiens) (P00742 235-488 limits assumed): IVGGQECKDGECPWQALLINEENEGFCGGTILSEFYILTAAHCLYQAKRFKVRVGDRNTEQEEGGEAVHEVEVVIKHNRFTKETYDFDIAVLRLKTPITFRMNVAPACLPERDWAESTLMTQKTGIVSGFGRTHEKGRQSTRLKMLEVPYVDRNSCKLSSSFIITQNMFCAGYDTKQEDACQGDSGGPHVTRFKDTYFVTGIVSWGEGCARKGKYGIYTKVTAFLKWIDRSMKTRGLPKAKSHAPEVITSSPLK
Method in brief: (§4)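 Direct FXa test, with buffer in place of ATIII: compound in water in 50 mM Tris/HCl pH 8.3, 227 mM NaCl, 0.1% BSA, 10 min at 37 °C. Human FXa (0.5 U/mL final) added for 10 min, then CBS 31.39 (25 or 125 × 10^-6 M). Read at 405 nm every 12 s for 20 min. Percent inhibition from initial slope against water control, Michaelis-Menten fit.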

[12] = target: Coagulation factor X (Homo sapiens) (UniProt P00742); assay: Inhibition of human factor 10a assessed as 25 x 10^-6M chromogenic TH substrate hydrolysis at 1 x 10^-3M; method in brief: as §4
[13] = target: Coagulation factor X (Homo sapiens) (UniProt P00742); assay: Inhibition of human factor 10a assessed as 25 x 10^-6M chromogenic TH substrate hydrolysis at 0.5 x 10^-3M; method in brief: as §4
[14] = target: Coagulation factor X (Homo sapiens) (UniProt P00742); assay: Inhibition of human factor 10a assessed as 125 x 10^-6M chromogenic TH substrate hydrolysis at 2 x 10^-3M; method in brief: as §4
[15] = target: Coagulation factor X (Homo sapiens) (UniProt P00742); assay: Inhibition of human factor 10a assessed as 125 x 10^-6M chromogenic TH substrate hydrolysis at 1 x 10^-3M; method in brief: as §4
[16] = target: Coagulation factor X (Homo sapiens) (UniProt P00742); assay: Inhibition of human factor 10a assessed as 125 x 10^-6M chromogenic TH substrate hydrolysis at 0.5 x 10^-3M; method in brief: as §4
[17] = target: T1, Coagulation factor X/antithrombin III (Homo sapiens) (UniProt P01008+P00742); assay: Inhibition of human antithrombin 3/factor 10a assessed as 25 x 10^-6M CBS31.39 substrate hydrolysis at 2 x 10^-3M; type: protein-complex assay
[18] = target: T1, Coagulation factor X/antithrombin III (Homo sapiens); assay: Inhibition of human antithrombin 3/factor 10a assessed as 25 x 10^-6M CBS31.39 substrate hydrolysis at 1 x 10^-3M; type: protein-complex assay
[19] = target: T1, Coagulation factor X/antithrombin III (Homo sapiens); assay: Inhibition of human antithrombin 3/factor 10a assessed as 25 x 10^-6M CBS31.39 substrate hydrolysis at 0.5 x 10^-3M; type: protein-complex assay
[20] = target: T1, Coagulation factor X/antithrombin III (Homo sapiens); assay: Inhibition of human antithrombin 3/factor 10a assessed as 125 x 10^-6M CBS31.39 substrate hydrolysis at 2 x 10^-3M; type: protein-complex assay
[21] = target: T1, Coagulation factor X/antithrombin III (Homo sapiens); assay: Inhibition of human antithrombin 3/factor 10a assessed as 125 x 10^-6M CBS31.39 substrate hydrolysis at 1 x 10^-3M; type: protein-complex assay
[22] = target: T1, Coagulation factor X/antithrombin III (Homo sapiens); assay: Inhibition of human antithrombin 3/factor 10a assessed as 125 x 10^-6M CBS31.39 substrate hydrolysis at 0.5 x 10^-3M; type: protein-complex assay
[23] = target: Prothrombin (Homo sapiens) (UniProt P00734); assay: Inhibition of human thrombin
Method in brief: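 Direct thrombin assay without ATIII: compound in water in 50 mM Tris/HCl pH 8.3, 227 mM NaCl, 0.1% BSA, 10 min at 37 °C. Human thrombin (0.06 U/mL final) added for 10 min, then Chromozym TH (178 × 10^-6 M). Read at 405 nm every 12 s for 20 min. Percent inhibition from initial slope against water control. Duplicates on ≥3 days.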

[24] = Stability of the compound in human plasma assessed as compound remaining after 3 hrs; type: ADME, cell-free; conditions: read-out: Activity
Method in brief: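 Compound at 25 µM final in human plasma diluted 1:1 with PBS pH 7.4, shaken at 37 °C for 180 min. Time-zero and 180-min samples quenched with TBA buffer and cold acetonitrile, then centrifuged. Supernatant dried, redissolved and analysed by HPLC. Three independent samples per time point.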

Mus musculus [25] = assay: Hepatotoxicity in mouse liver assessed as change in plasma GOT/GPT level at 150 umol/kg, ip; type: toxicity, organism-based; conditions: in vivo
Method in brief: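 Male CD1 mice (30-35 g), compound in saline ip at 150 µmol/kg. Portal vein citrated blood taken at 30, 60 and 120 min. GOT and GPT (U/L) measured in platelet-poor plasma on an automated chemistry analyzer. Four independent experiments, mean ± SEM.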

Blood [26] = assay: Anticoagulant activity in human whole blood assessed as alpha angle at 1.25 x 10^-4M by thromboelastography in presence of intrinsic activators; type: functional; method in brief: as §2
Blood [27] = assay: Anticoagulant activity in human whole blood assessed as alpha angle at 1.25 x 10^-4M by thromboelastography in presence of extrinsic activators; type: functional; method in brief: as §2
Blood [28] = assay: Anticoagulant activity in human whole blood assessed as maximum amplitude at 1.25 x 10^-4M by thromboelastography in presence of intrinsic activators; type: functional; method in brief: as §2
Blood [29] = assay: Anticoagulant activity in human whole blood assessed as maximum amplitude at 1.25 x 10^-4M by thromboelastography in presence of extrinsic activators; type: functional; method in brief: as §2

C[C@H]1O[C@@H](OC[C@@H]2O[C@H](Oc3c(-c4ccc(OS(=O)(=O)O)c(OS(=O)(=O)O)c4)oc4cc(OS(=O)(=O)O)cc(OS(=O)(=O)O)c4c3=O)[C@@H](OS(=O)(=O)O)[C@H](OS(=O)(=O)O)[C@H]2OS(=O)(=O)O)[C@@H](OS(=O)(=O)O)[C@@H](OS(=O)(=O)O)[C@@H]1OS(=O)(=O)O
fold change (FC) (Mus musculus [1]): 1.5 | 2PT [2]: 649 µM | 2aPTT [3]: 66 µM | Activity [4]: 877 µM | Time (Blood [5]): 261 s | Time (Blood [6]): 176 s | Time (Blood [7]): 120 s | Time (Blood [8]): 257 s | Time [9]: 189 s | Time [10]: 244 s | inhibition [11]: 40% | inhibition [12]: 30.9% | inhibition [13]: inactive | inhibition [14]: 42.7% | inhibition [15]: 32% | inhibition [16]: 22.4% | inhibition [17]: 31.4% | inhibition [18]: 30.5% | inhibition [19]: 29.3% | inhibition [20]: 33.1% | inhibition [21]: 20.7% | inhibition [22]: inactive | inhibition [23]: inactive | remaining at 3 h [24]: 95% | Activity (Mus musculus [25]): Non-toxic | Activity (Blood [26]): 61 degree | Activity (Blood [27]): 51 degree | Activity (Blood [28]): 48 mm | Activity (Blood [29]): 46 mm
